Hep lipid drop: hepatic lipid droplet formation modulation | inhibition, % at 6.5 µM | 0.4% of 240,000 active | AML12 mouse hepatocytes, oleate lipid droplets, BODIPY imaging | AID 1656;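 active means lipid droplet intensity inhibited by at least 50%, with more than 500 cells counted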
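material = mouse AML12 hepatocyte cell line, fixed after treatment | also added = 100 µM oleic acid challenge | doses = compound at 6.5 µM only | schedule = overnight exposure | technique = Image-based BODIPY and DAPI two-channel analysis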
STAT3 blocker: reduces IL-6 driven STAT3 reporter signal. U3A cells, IL-6 STAT3-luciferase reporter, luminescence; host cell line lacks STAT1. inhibition, % at 5.5 µM. 0.89% of 190,000 active. AID 862;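 active means inhibition above the mean inhibition across all screened compounds plus 3 SD, cut at about 44% in these data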;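 further: 0% = DMSO only wells and 100% = 100 µM nifuroxazide control wells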
TAG inh: inhibitors of triacylglycerol accumulation. H9c2 cells, Nile Red lipid (TAG) fluorescence; cells loaded with 200 µM oleic acid. 0.66% of 230,000 active. inhibition, % at 12.5 µM;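 active means pattern-corrected inhibition of lipid staining of at least 50% with the nuclear-stain viability signal not falling by more than 50%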;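 further: 0% = DMSO wells and 100% = triacsin C control wells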
Platelet DG rel: modulates dense granule release in human platelets. 0.22% of 300,000 active. inhibition, %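 (compounds screened at 7.5 µM in platelet-rich plasma)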. human platelet-rich plasma, SFLLRN dense granule ATP release, luminescence;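 active means mean replicate score, as percent of positive control, at or above 50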
STAT1 blocker: inhibitors of IFN-gamma induced STAT1 signaling. NIH 3T3 STAT1-luciferase reporter, luminescence. inhibition, % at 5.5 µM. 0.35% of 200,000 active. AID 920;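 active means inhibition above a set limit, the mean inhibition across all tested compounds plus 3 SD, cut at about 34% in these data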;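 further: 0% = IFN-gamma with DMSO and 100% = IFN-gamma with 300 µM nifuroxazide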
PPC-1+TRAIL kill: compounds killing PPC-1 cancer cells with TRAIL present (potentiator screen, no TRAIL-free arm); PPC-1 cells + TRAIL, ATPLite viability luminescence; cell killing (% activity), % at 4 µM or 5 µM; 0.41% of 220,000 active; AID 1443;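 active means cell killing above 50% in the first pass at 4 µM, then a duplicate retest at 5 µM averaging 50% or more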;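 further: plate controls were cells with TRAIL plus DMSO for no effect and medium-only wells lacking cells for full effect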
Lipid drop inh: hepatic lipid droplet formation inhibition, confirmed | shares compounds with Hep lipid drop | AML12 mouse hepatocytes, BODIPY lipid droplet imaging; droplets induced with 100 µM oleic acid | inhibition, % at 5.2 µM | 65% of 870 active;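 active means inhibition of lipid droplet metric at least 50%, with more than 300 cells in each of four replicates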;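 further: plate controls were DMSO with oleic acid for no effect and 5 µM Triacsin-C for full effect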
AML12 tox img: toxic to AML12 mouse hepatocytes in counter-screen | shares compounds with Hep lipid drop | DAPI nuclear morphology cytotoxicity imaging; hits give high values; cells fed 100 µM oleate overnight | z-score at 5 µM | 3% of 870 active | AID 463200; in the data active means z-score above about 6.3;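 further: compound exposure lasted overnight at 37 °C before fixation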
AML12 tox conf: confirmation of cytotoxicity in AML12 mouse hepatocytes. shares compounds with Hep lipid drop. AML12 mouse hepatocyte viability, ATP luminescence; cells loaded with 100 µM oleic acid. cytotoxicity, % at 50 µM. 530 tested, under 10 active;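 active means cytotoxicity above 50% in each of four replicates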;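 further: compound exposure lasted overnight at 37 °C before the ATP read; 0% = DMSO-treated cells and 100% = wells with no cells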
The depositor's hits bear a star; . = no result given. In the library only some 1.5% were active in any assay of this set; here they are far more common.

SMILES | Hep lipid drop | STAT3 blocker | TAG inh | Platelet DG rel | STAT1 blocker | PPC-1+TRAIL kill | Lipid drop inh | AML12 tox img | AML12 tox conf
COC(=O)/C(=C\c1ccc2c(c1)c1ccccc1n2C)NC(=O)c1ccccc1 | 52* | -1 | . | 5 | -9 | 14 | 93* | 0.98 | 1
O=c1[nH]cnc2sc3c(c12)CCN(Cc1ccccc1)C3 | 55* | 15 | . | 21 | 0 | 18 | 24 | -0.011 | .
CN(C)c1ncnc2c1ncn2[C@H]1CN(Cc2ccc(-c3ccccc3)cc2)C[C@@H](CO)O1 | . | . | 1 | . | . | . | . | . | .
C=CCSc1n[nH]c(-c2ccc(OCCCC)cc2)n1 | 54* | 15 | . | 3 | -29 | 20 | 98* | 0.3 | 13
COc1ccc(C(C(=O)NC(C)(C)C)N(CCC(C)C)C(=O)CCC(=O)Nc2cc(C)on2)cc1 (stereo unspecified) | 114* | . | . | 3 | . | . | 108* | -0.014 | 10
CCCCCN(C(=O)CCC(=O)OCC(=O)NCCc1ccccc1)c1c(N)n(CCCC)c(=O)[nH]c1=O | . | . | 15 | . | . | . | . | . | .
CN(C)c1ccc(S(=O)(=O)N2CCCCC2)cc1NC(=O)CCNC(=O)c1ccccc1Cl | . | . | 20 | . | . | . | . | . | .
O=c1c2[nH]c3ccccc3c2ncn1CCC1=CCCCC1 | . | 4 | -28 | -2 | -20 | 19 | . | . | .
CCn1c(SCC(=O)c2[nH]c(C)c(C(C)=O)c2C)nnc1-c1cccs1 | . | 30 | . | 3 | 15 | 12 | . | . | .
O=C(NCCc1c[nH]c2ccccc12)c1ccc([N+](=O)[O-])o1 | . | . | 59 | . | . | . | . | . | .
CCCC(=O)Nc1nc(-c2ccc3c(c2)CCN3S(C)(=O)=O)cs1 | . | 28 | . | 15 | -8 | 5 | . | . | .
Cn1cccc1/C=C(/C#N)C(N)=S | 7 | 4 | . | -10 | 0 | 18 | . | . | .
COc1ccc(-c2nc3c(c4nnc(SC(C)C(=O)Nc5ccc(C)cc5)n24)COC(C)(C)C3)cc1 (stereo unspecified) | 62* | 14 | . | -10 | 1 | -2 | 79* | -0.77 | -6
O=C(NCc1ccco1)c1ccc(-c2ccc(F)c(F)c2)c2ccoc12 | . | . | -43 | . | . | . | . | . | .
COc1ccc(CCNC(=O)CCOc2cc(C)ccc2C)cc1OC | 68* | . | 34 | -6 | . | . | 91* | -0.092 | 12
CCCNC(=O)C1(C)CCN(CCS(=O)(=O)c2ccc(C)cc2)C1 (stereo unspecified) | . | . | -17 | . | . | . | . | . | .
CC(Sc1nnc(-c2ccccc2)c(-c2ccccc2)n1)C(=O)N1CCc2ccccc21 (stereo unspecified) | 57* | -33 | . | 19 | -2 | 2 | 82* | -0.34 | 8
Cc1cc(C)n2nc(C(=O)N/N=C/c3c4ccccc4cc4ccccc34)nc2n1 | 66* | -2 | . | 2 | 4 | -4 | 103* | 0.3 | 38
COc1cccc(NC(=O)CN(Cc2ccccc2)S(C)(=O)=O)c1 | 50* | 4 | . | 9 | -1 | 13 | 43 | -0.27 | .
COc1c(C)cc(Br)cc1C(=O)Nc1cccc(NC(=O)c2ccco2)c1 | 60* | 28 | . | 12 | 0 | 7 | 97* | 0.26 | 1
Nc1nc(-c2ccc(Cl)cc2)c(N=Nc2ccc(S(=O)(=O)N3CCOCC3)cc2)s1 | 65* | 13 | . | 9 | 9 | 17 | 33 | 0.73 | .
O=C(O)CCCC(=O)Nc1ccc(Br)cc1C(=O)O | 52* | 12 | 3 | -3 | 11 | 14 | 7 | 0.074 | .
COc1ccc(CCNC(=O)CC(c2ccccc2)c2cc(C)ccc2O)cc1OC (stereo unspecified) | 53* | . | . | 15 | . | . | 30 | 0.95 | .
